Here are results for six molecules from ChEMBL document CHEMBL1150063, “Synergistic effect of flavones and flavonols against herpes simplex virus type 1 in cell culture. Comparison with the antiviral activity of propolis” (J Nat Prod, 1992).

Data set [1] is described as follows: Cytotoxicity against african green monkey Vero cells. Format: cell-based. Particulars: chlorocebus sabaeus. The method in brief: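 Uninfected Vero monolayers (ATCC CCL81; MEM with 10% newborn calf serum) in 25 cm2 flasks, 2.10^6 cells, four flasks per dilution, exposed to 0.05–5 mM in maintenance medium, diluted from DMSO stocks with MEM. After 96 h, morphology checked by microscopy; cells trypsinized and counted by trypan blue exclusion against untreated cultures. CC50 = concentration halving cell number.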

For data set [2], the system named is Human alphaherpesvirus 1. The data set is described as follows: Antiviral activity against HSV1 in african green monkey Vero cells assessed as log reduction of virus titer at 5.7 ug/ml. Format: functional. A digest of the protocol: (§1)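 Vero (ATCC CCL81) monolayers, confluent and 1 day old, in microtiter plates. Compound was diluted from DMSO stock into MEM and added just before infection with HSV-1 strain H 29 S at 100 TCID50/well. Each drug was tested in sextuplicate at 37° for 72 h. Wells were freeze-thawed 3 times, pooled and clarified, then titrated by limit dilution (CPE, TCID50/ml). Activity is the log10 titer reduction versus untreated controls.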

Data set [3] concerns Human alphaherpesvirus 1. The data set is described as follows: Antiviral activity against HSV1 in african green monkey Vero cells assessed as log reduction of virus titer at 10 ug/ml. Format: functional. A digest of the protocol:
as §1

Data set [4] deals with Human alphaherpesvirus 1. The data set is described as follows: Antiviral activity against HSV1 in african green monkey Vero cells assessed as log reduction of virus titer at 15 ug/ml. Format: functional. The method in brief:
as §1

The subject of data set [5] is Human alphaherpesvirus 1. In words: Antiviral activity against HSV1 in african green monkey Vero cells assessed as log reduction of virus titer at 11.4 ug/ml. Format: functional. A digest of the protocol: as §1
Data set [6] deals with Human alphaherpesvirus 1. The data set is described as follows: Antiviral activity against HSV1 in african green monkey Vero cells assessed as log reduction of virus titer at 21.6 ug/ml. Format: functional. The method in brief: as §1
The test system of data set [7] is Human alphaherpesvirus 1. In words: Antiviral activity against HSV1 in african green monkey Vero cells assessed as log reduction of virus titer at 10.8 ug/ml. Format: functional. The method in brief:
as §1

Data set [8] deals with Human alphaherpesvirus 1. The data set is described as follows: Antiviral activity against HSV1 in african green monkey Vero cells assessed as log reduction of virus titer at 5 ug/ml. Format: functional. The method in brief:
as §1

Data set [9] deals with Human alphaherpesvirus 1. The data set is described as follows: Antiviral activity against HSV1 in african green monkey Vero cells assessed as log reduction of virus titer at 60.4 ug/ml. Format: functional. A digest of the protocol: as §1
Data set [10] deals with Human alphaherpesvirus 1. The data set is described as follows: Antiviral activity against HSV1 in african green monkey Vero cells assessed as log reduction of virus titer at 48.3 ug/ml. Format: functional. The method in brief: as §1
For data set [11], the system named is Human alphaherpesvirus 1. The data set is described as follows: Antiviral activity against HSV1 in african green monkey Vero cells assessed as log reduction of virus titer at 72.5 ug/ml. Format: functional. The method in brief: as §1
The subject of data set [12] is Human alphaherpesvirus 1. In words: Antiviral activity against HSV1 in african green monkey Vero cells assessed as log reduction of virus titer at 10.1 ug/ml. Format: functional. The method in brief: as §1
In data set [13] the test system is Human alphaherpesvirus 1. The data set is described as follows: Antiviral activity against HSV1 in african green monkey Vero cells assessed as log reduction of virus titer at 1.4 ug/ml. Format: functional. A digest of the protocol:
as §1

Data set [14] deals with Human alphaherpesvirus 1. The data set is described as follows: Antiviral activity against HSV1 in african green monkey Vero cells assessed as log reduction of virus titer at 32.4 ug/ml. Format: functional. The method in brief: as §1
Data set [15] deals with Human alphaherpesvirus 1. In words: Antiviral activity against HSV1 in african green monkey Vero cells assessed as log reduction of virus titer at 2.8 ug/ml. Format: functional. A digest of the protocol: as §1
Data set [16] has as its system Human alphaherpesvirus 1. The data set is described as follows: Antiviral activity against HSV1 in african green monkey Vero cells assessed as log reduction of virus titer at 36.2 ug/ml. Format: functional. The method in brief:
as §1

Data set [17] has as its system Human alphaherpesvirus 1. The data set is described as follows: Antiviral activity against HSV1 in african green monkey Vero cells assessed as log reduction of virus titer at 22.9 ug/ml. Format: functional. The method in brief: as §1
Data set [18] relates to Human alphaherpesvirus 1. The data set is described as follows: Antiviral activity against HSV1 in african green monkey Vero cells assessed as log reduction of virus titer at 24.1 ug/ml. Format: functional. A digest of the protocol: as §1
The test system of data set [19] is Human alphaherpesvirus 1. In words: Antiviral activity against HSV1 in african green monkey Vero cells assessed as log reduction of virus titer at 34.3 ug/ml. Format: functional. A digest of the protocol:
as §1

For data set [20], the system named is Human alphaherpesvirus 1. The data set is described as follows: Antiviral activity against HSV1 in african green monkey Vero cells assessed as log reduction of virus titer at 45.7 ug/ml. Format: functional. The method in brief:
as §1

Data set [21] relates to Human alphaherpesvirus 1. In words: Antiviral activity against HSV1 in african green monkey Vero cells assessed as log reduction of virus titer at 12 ug/ml. Format: functional. A digest of the protocol: as §1
Data set [22] concerns Human alphaherpesvirus 1. The data set is described as follows: Antiviral activity against HSV1 in african green monkey Vero cells assessed as log reduction of virus titer at 30.5 ug/ml. Format: functional. A digest of the protocol: as §1
The subject of data set [23] is Human alphaherpesvirus 1. The data set is described as follows: Antiviral activity against HSV1 in african green monkey Vero cells assessed as log reduction of virus titer at 5.4 ug/ml. Format: functional. A digest of the protocol: as §1
Data set [24] relates to Human alphaherpesvirus 1. In words: Antiviral activity against HSV1 in african green monkey Vero cells assessed as log reduction of virus titer at 40.6 ug/ml. Format: functional. A digest of the protocol: as §1
The test system of data set [25] is Human alphaherpesvirus 1. The data set is described as follows: Antiviral activity against HSV1 in african green monkey Vero cells assessed as log reduction of virus titer at 20.3 ug/ml. Format: functional. A digest of the protocol: as §1

In brackets after ≈: the same amount, converted by molar mass.

Take `O=c1cc(-c2ccc(O)c(O)c2)oc2cc(O)cc(O)c12` [LUTEOLIN]: in data set [1], it took 22.9 mg/L (≈ 80 µM) to reach half-maximal cytotoxicity (CC50). Besides, the Activity is on record as 0.9 with Human alphaherpesvirus 1 [2], 1 in the data set on Human alphaherpesvirus 1 [3], 1.5 with Human alphaherpesvirus 1 [4] and 2.2 in the data set with Human alphaherpesvirus 1 [5].
As to `O=c1c(O)c(-c2ccccc2)oc2cc(O)cc(O)c12` [GALANGIN], in [1], half-maximal cytotoxicity (CC50) was put at 43.2 mg/L (≈ 160 µM). Also, the Activity worked out at 3.5 in the data set with Human alphaherpesvirus 1 [6] and 2.3 in the data set on Human alphaherpesvirus 1 [7].
For the molecule `O=c1c(O)c(-c2ccc(O)c(O)c2)oc2cc(O)cc(O)c12` [QUERCETIN], the CC50 (as a rule, the concentration at which the toxic effect on the cells reaches its halfway point) in [1] came out at 151 mg/L (≈ 500 µM). Also, the Activity in the data set with Human alphaherpesvirus 1 [8] is on record as 0; in the data set on Human alphaherpesvirus 1 [9], 2; in the data set on Human alphaherpesvirus 1 [10], 1.4; in the data set with Human alphaherpesvirus 1 [11], 2.3; with Human alphaherpesvirus 1 [12], 0.3.
`O=c1cc(-c2ccc(O)cc2)oc2cc(O)cc(O)c12` [APIGENIN] showed a cytotoxic concentration (CC50) in data set [1] of 54 mg/L (≈ 200 µM). The Activity stood at 1 in the data set with Human alphaherpesvirus 1 [6], 0.25 in the data set with Human alphaherpesvirus 1 [13], 1.5 with Human alphaherpesvirus 1 [14] and 0.4 in the data set on Human alphaherpesvirus 1 [15].
In [1], `O=c1c(O)c(-c2ccc(O)cc2)oc2cc(O)cc(O)c12` [KAEMPFEROL] yielded a 50% cytotoxic concentration (CC50) of 91.5 mg/L (≈ 320 µM). Besides, the Activity with Human alphaherpesvirus 1 [16] was 1.25; in the data set on Human alphaherpesvirus 1 [17], 1.5; in the data set on Human alphaherpesvirus 1 [18], 0.75; in the data set on Human alphaherpesvirus 1 [19], 3.1; with Human alphaherpesvirus 1 [20], 3.5; with Human alphaherpesvirus 1 [21] it was 0.1.
For the molecule `O=c1cc(-c2ccccc2)oc2cc(O)cc(O)c12` [CHRYSIN], the midpoint of cytotoxicity in data set [1], the CC50, lay at 76.2 mg/L (≈ 300 µM). For the same molecule, the Activity worked out at 0.8 in the data set on Human alphaherpesvirus 1 [22]; 0.25 in the data set on Human alphaherpesvirus 1 [23]; 0.5 with Human alphaherpesvirus 1 [7]; 1.1 in the data set with Human alphaherpesvirus 1 [24]; 0.5 in the data set on Human alphaherpesvirus 1 [25].
